Test results taken from ChEMBL document CHEMBL1821614, “Synthesis and biological evaluation of novel Mannich bases of 2-arylimidazo[2,1-b]benzothiazoles as potential anti-cancer agents” (Eur J Med Chem, 2011).
Calls of active or inactive are those of the source. The calls are words filed in the database; no cut-off is given here.

Key:
MCF7 [1] = assay: Cytotoxicity against human MCF7 cells at 4 uM after 24 hrs by MTT assay; format: functional, cell-based
Summary of the method: (§1)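 Cells were grown in DMEM with 10% FCS, penicillin and streptomycin at 37 °C under 5% CO2. They were seeded at 10,000 cells/well, left overnight, then treated 24 h. Medium was replaced with fresh medium, MTT was added and plates were held 2 h at 37 °C. Absorbance was read at 570 nm. Single-point runs used 4 µM. Data come from three independent experiments as mean ± S.D.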

HepG2 [2] = assay: Selectivity ratio of IC50 for human HEK cells to IC50 for human HepG2 cells
Summary of the method: (§2)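 Selectivity index was calculated as the MTT IC50 in normal HEK cells divided by the IC50 in the given cancer line.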

HepG2 [3] = assay: Down regulation of […] protein in human HepG2 cells at 4 uM after 24 hrs by Western blot analysis; format: functional, cell-based
Summary of the method: (§3)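 HepG2 cells exposed 24 h to compounds at 4 µM, with an untreated control and a YM-201627 reference. Lysates were resolved at 50 µg protein per lane on 12% SDS-PAGE and transferred to PVDF. Membranes were blocked 2 h at RT in TBST with 5% blocking powder, probed with primary antibody at 4 °C overnight and then HRP secondary (1:2000) 1 h at RT. Detection by chemiluminescence, with β-actin as loading control.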

HeLa [4] = assay: Selectivity ratio of IC50 for human HEK cells to IC50 for human HeLa cells; summary of the method: as §2
HepG2 [5] = assay: Induction of apoptosis in human HepG2 cells assessed as caspase3 activation at 4 uM by fluorimetric analysis relative to control; format: functional
Summary of the method: (§4)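 HepG2 cells were treated with compound at 4 µM, with an untreated control. Lysates were mixed with 2× reaction buffer containing DTT, caspase-3 substrate was added and the mix was incubated 1 h at 37 °C. Fluorescence was read at ex 400/em 505 nm and expressed as activity relative to the untreated control.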

MCF7 [6] = assay: Selectivity ratio of IC50 for human HEK cells to IC50 for human MCF7 cells; summary of the method: as §2
HepG2 [7] = assay: Upregulation of Chk2 protein in human HepG2 cells at 4 uM after 24 hrs by Western blot analysis; format: functional, cell-based; summary of the method: as §3
HepG2 [8] = assay: Induction of apoptosis in human HepG2 cells assessed as caspase3 activation at 4 uM by fluorimetric analysis; format: functional, cell-based; summary of the method: as §4
HepG2 [9] = assay: Induction of cell cycle arrest in human HepG2 assessed as accumulation at G2/M-phase at 4 uM after 24 hrs by propidium iodide staining based FACS analysis; format: functional
Summary of the method: (§5)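 HepG2 cells were seeded at 5 × 10^5 per 60 mm dish and grown 24 h. Compound was added at 4 µM for a further 24 h. Cells were harvested with trypsin-EDTA, fixed in ice-cold 70% ethanol 30 min at 4 °C and treated with RNase A 30 min at 37 °C. They were stained with propidium iodide/citrate/Triton X-100 solution and phase distribution was read by flow cytometry.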

[10] = Cytotoxicity against human HEK cells after 24 hrs by MTT assay; format: cell-based; conditions: HEK293, 24 h
HeLa [11] = assay: Cytotoxicity against human HeLa cells at 4 uM after 24 hrs by MTT assay; format: functional, cell-based; summary of the method: as §1
HepG2 [12] = assay: Antiproliferative activity against human HepG2 cells assessed as down regulation of NF-kappaB protein at 4 uM after 24 hrs by Western blot analysis; format: functional, cell-based; summary of the method: as §3
HeLa [13] = assay: Cytotoxicity against human HeLa cells after 24 hrs by MTT assay; format: functional, cell-based; summary of the method: as §1
MCF7 [14] = assay: Cytotoxicity against human MCF7 cells after 24 hrs by MTT assay; format: functional, cell-based; conditions: MCF7, 24 h; summary of the method: as §1
HepG2 [15] = assay: Down regulation of PKCalpha protein in human HepG2 cells at 4 uM after 24 hrs by Western blot analysis; format: functional, cell-based; summary of the method: as §3
HepG2 [16] = assay: Down regulation of p38 MPAK protein in human HepG2 cells at 4 uM after 24 hrs by Western blot analysis; format: functional, cell-based; summary of the method: as §3
HepG2 [17] = assay: Down regulation of c-jun protein in human HepG2 cells at 4 uM after 24 hrs by Western blot analysis; format: functional, cell-based; summary of the method: as §3
HepG2 [18] = assay: Cytotoxicity against human HepG2 cells at 4 uM after 24 hrs by MTT assay; format: functional, cell-based; summary of the method: as §1
HepG2 [19] = assay: Cytotoxicity against human HepG2 cells after 24 hrs by MTT assay; format: functional, cell-based; conditions: HepG2, 24 h; summary of the method: as §1
HepG2 [20] = assay: Induction of cell cycle arrest in human HepG2 assessed as accumulation at G0/G1-phase at 4 uM after 24 hrs by propidium iodide staining based FACS analysis; format: functional; summary of the method: as §5
HepG2 [21] = assay: Down regulation of phosphorylated JNK protein in human HepG2 cells at 4 uM after 24 hrs by Western blot analysis; format: functional, cell-based; summary of the method: as §3
HepG2 [22] = assay: Induction of cell cycle arrest in human HepG2 assessed as accumulation at S-phase at 4 uM after 24 hrs by propidium iodide staining based FACS analysis; format: functional; summary of the method: as §5
HepG2 [23] = assay: Induction of cell cycle arrest at G2/M phase in human HepG2 cells assessed as down regulation of cyclin B1 at 4 uM after 24 hrs by Western blot analysis

SMILES	Activity (MCF7 [1])	Ratio IC50 (HepG2 [2])	Ratio IC50 (HeLa [4])	Ratio IC50 (MCF7 [6])	Activity (HepG2 [9]) [%]	IC50 [10] [µM]	Activity (HeLa [11])	IC50 (HeLa [13]) [µM]	IC50 (MCF7 [14]) [µM]	Activity (HepG2 [18])	IC50 (HepG2 [19]) [µM]	Activity (HepG2 [20]) [%]	Activity (HepG2 [22]) [%]	also measured
CCOc1ccc2c(c1)sc1nc(-c3ccccc3)c(CN3CCN(c4ccccn4)CC3)n12	Active	5.63	3.67	3.59	31.33	16	Active	4.36	4.45	Active	2.84	55.24	13.42	Activity (HepG2 [3]): Active; fold change (FC) (HepG2 [5]): 2; Activity (HepG2 [7]): Active; Activity (HepG2 [8]): Active; Activity (HepG2 [12]): Active; Activity (HepG2 [15]): Active; Activity (HepG2 [16]): Active; Activity (HepG2 [17]): Active; Activity (HepG2 [21]): Active; Activity (HepG2 [23]): Active
Cc1ccc2c(c1)sc1nc(-c3ccccc3)c(CN3CCCC3)n12	Active	4.86	2.163	4.6	18.95	17.5	Active	8.09	3.8	Active	3.6	73.97	7.13	
CCOc1ccc2c(c1)sc1nc(-c3ccccc3)c(CN3CCCC3)n12	Active	5			27.23	18.8	Active	4.3	3.76	Active	3.76	60.12	12.64	
CCOc1ccc2c(c1)sc1nc(-c3ccccc3)c(CN3CCOCC3)n12	Active	5.97	3.57	5	20.46	21	Active	5.89	4.2	Active	3.52	73.54	5.99	
c1ccc(-c2nc3sc4ccccc4n3c2CN2CCCC2)cc1	Active	6.15	3.98	4.78	29.27	18.5	Active	4.65	3.87	Active	3.01	60.2	10.52	
CCN(CC)CCOc1cccc(-c2cn3c(n2)sc2ccccc23)c1.Cl.Cl	Active	8.663	4.069	4.87	22.43	17.5	Active	4.3	3.59	Active	2.02	64.19	13.37	
Cc1ccc2c(c1)sc1nc(-c3ccccc3)c(CN3CCOCC3)n12	Active	5.78	2.5	5	20.9	19	Active	7.59	3.8	Active	3.29	70.89	8.2	
Clc1ccc(-c2nc3sc4ccccc4n3c2CN2CCCC2)cc1	Active	6.12	4.89	5.2	13.66	21.2	Active	4.33	4.07	Active	3.46	81.75	4.58	
